Data reported in BindingDB's records for doi:10.1021/jm9013482 (Harvard Medical School, 2010).

Biological target: Delta-type opioid receptor (Homo sapiens, UniProt P41143)
Assay: Displacement of [3H]naltrindole from human delta opioid receptor expressed in CHO cells
In short: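 CHO cells stably expressing a single human opioid receptor were grown in DMEM with 10% FBS and penicillin/streptomycin at 37 °C in 5% CO2. Their membranes were incubated with radioligand and 12 concentrations of test compound at 25 °C in 50 mM Tris-HCl, pH 7.5.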

Chain of Delta-type opioid receptor (P41143 whole entry): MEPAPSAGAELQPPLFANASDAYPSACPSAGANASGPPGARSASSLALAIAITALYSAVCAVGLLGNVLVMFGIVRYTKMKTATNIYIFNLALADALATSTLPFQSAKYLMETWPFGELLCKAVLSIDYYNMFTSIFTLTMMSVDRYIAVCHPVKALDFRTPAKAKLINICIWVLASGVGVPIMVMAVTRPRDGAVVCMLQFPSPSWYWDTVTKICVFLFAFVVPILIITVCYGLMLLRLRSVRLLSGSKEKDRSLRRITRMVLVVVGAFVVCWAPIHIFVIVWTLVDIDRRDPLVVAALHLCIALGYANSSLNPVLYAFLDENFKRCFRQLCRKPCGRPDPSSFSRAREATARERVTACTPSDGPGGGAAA

Structure (SMILES): O=C(CCCCC(=O)NCc1cc2c(cc1O)[C@@]13CCCC[C@H]1[C@@H](C2)N(CC1CCC1)CC3)NCc1cc2c(cc1O)[C@@]13CCCC[C@H]1[C@@H](C2)N(CC1CCC1)CC3 [Hexanedioic Acid Bis(17-N-cyclobutylmethyl-3-hydroxymorphinan-2-methyl)amide]
- Ki: 630 nM
